How the values were obtained:
Format in all cases: functional
[1] = tested on: Escherichia coli DH5[alpha]; test: Antagonist activity at Escherichia coli DH5alpha (pJN105L + pSC11) LasR assessed as inhibition of N-(3-oxo)-dodecanoyl HL-induced quorum sensing activation at 10 uM relative to untreated control
[2] = tested on: Escherichia coli DH5[alpha]; test: Agonist activity at Escherichia coli DH5alpha (pJN105L + pSC11) LasR assessed as activation of quorum sensing at 10 uM relative to N-(3-oxo)-dodecanoyl HL
[3] = molecular target: T1, Transcriptional activator protein LuxR (Aliivibrio fischeri) (UniProt P12746); test: Agonist activity at Vibrio fischeri ESI 114 (delta-LuxI) LuxR assessed as activation of quorum sensing at 10 uM relative to OHHL
T1 sequence (whole entry): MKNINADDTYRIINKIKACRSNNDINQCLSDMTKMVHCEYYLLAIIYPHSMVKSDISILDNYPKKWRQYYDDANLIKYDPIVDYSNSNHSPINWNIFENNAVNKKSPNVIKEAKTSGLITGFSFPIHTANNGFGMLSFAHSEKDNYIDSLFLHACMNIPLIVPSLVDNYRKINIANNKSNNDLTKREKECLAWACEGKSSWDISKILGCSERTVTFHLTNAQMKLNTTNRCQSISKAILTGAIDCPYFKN
In short: (§1)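 LuxR reporter in V. fischeri ESI 114 (Δ-LuxI), compounds screened at 10 μM in triplicate. For inhibition, cells challenged with 2 μM OHHL. Agonism normalized to native ligand at 100 μM. Negative controls with no ligand subtracted as background.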

[4] = molecular target: T2, Transcriptional activator protein LasR (Pseudomonas aeruginosa (strain ATCC 15692 / PAO1 / 1C / PRS 101 / LMG12228)) (UniProt P25084); test: Agonist activity at Pseudomonas aeruginosa PAO1 MW1 (pUM15) LasR assessed as activation of quorum sensing at 10 uM relative to N-(3-oxo)-dodecanoyl HL
T2 sequence (whole entry): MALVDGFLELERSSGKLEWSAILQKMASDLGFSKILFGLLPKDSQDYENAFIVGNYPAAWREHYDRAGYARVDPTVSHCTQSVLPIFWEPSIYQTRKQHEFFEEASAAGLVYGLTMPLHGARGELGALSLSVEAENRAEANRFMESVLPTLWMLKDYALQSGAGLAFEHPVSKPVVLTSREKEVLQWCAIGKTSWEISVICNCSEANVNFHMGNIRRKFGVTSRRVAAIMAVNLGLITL
In short: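 P. aeruginosa PAO1 MW1 grown overnight at 30 °C in LB/MOPS pH 7 with carbenicillin (300 µg/mL). Subcultured 1:10 at 37 °C to OD 0.25–0.30 and plated with compound only, no native ligand. Incubated with shaking at 37 °C for 8 h. OD and fluorescence then read.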

[5] = molecular target: T2, Transcriptional activator protein LasR (Pseudomonas aeruginosa (strain ATCC 15692 / PAO1 / 1C / PRS 101 / LMG12228)); test: Antagonist activity at Pseudomonas aeruginosa PAO1 MW1 (pUM15) LasR assessed as inhibition of N-(3-oxo)-dodecanoyl HL-induced quorum sensing activation at 10 uM relative to untreated control
In short: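 P. aeruginosa PAO1 MW1 colony grown overnight at 30 °C in LB with MOPS at pH 7 plus carbenicillin (300 µg/mL). Diluted 1:10 and shaken at 37 °C to OD 0.25–0.30. OdDHL added to the subculture at 1 μM final, then plated with test compound. Plates shaken at 37 °C for 8 h, then optical density and fluorescence read.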

[6] = molecular target: T1, Transcriptional activator protein LuxR (Aliivibrio fischeri); test: Antagonist activity at Vibrio fischeri ESI 114 (delta-LuxI) LuxR assessed as inhibition of OHHL-induced quorum sensing activation at 10 uM relative to untreated control; in short: as §1
[7] = molecular target: T3, Transcriptional activator protein TraR (Agrobacterium tumefaciens) (UniProt P33905); test: Antagonist activity at Agrobacterium tumefaciens WCF (pCF372) TraR assessed as inhibition of OOHL-induced quorum sensing activation at 10 uM relative to untreated control
T3 sequence (whole entry): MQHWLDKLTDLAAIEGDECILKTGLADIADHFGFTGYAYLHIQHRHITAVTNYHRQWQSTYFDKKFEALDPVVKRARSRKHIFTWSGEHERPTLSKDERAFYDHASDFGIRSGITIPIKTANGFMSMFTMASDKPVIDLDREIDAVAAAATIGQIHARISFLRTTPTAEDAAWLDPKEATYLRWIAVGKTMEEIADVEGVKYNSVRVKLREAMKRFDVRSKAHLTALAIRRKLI

[8] = molecular target: T3, Transcriptional activator protein TraR (Agrobacterium tumefaciens); test: Agonist activity at Agrobacterium tumefaciens WCF (pCF372) TraR assessed as activation of quorum sensing at 10 uM relative to OOHL

Row | SMILES | inhibition [1] | Activity [2] | Activity [3] | Activity [4] | inhibition [5] | inhibition [6] | inhibition [7] | Activity [8]
1 | COc1ccc(CC(=O)NC2CCCC2)cc1 | 24% | 6% | 3% | 0% | -1% | 18% | – | –
2 | CCCCCCCCCC(=O)CC(=O)NCc1ccc(OC)cc1 | – | 73% | 2% | 1% | 38% | 15% | -8% | 0%
3 | CCCCCCCCCC(=O)CC(=O)NCc1ccc(OC)c(OC)c1 | 13% | 1% | 1% | 0% | 9% | – | -10% | 0%
4 | CCCCCCCCCC(=O)CC(=O)N[C@@H](C)C(=O)OC | -4% | 2% | 4% | 0% | 23% | 24% | -4% | 0%
5 | CCCCCCCCCC(=O)CC(=O)NCc1ccc(F)cc1 | 13% | 0% | 1% | 0% | 13% | – | – | 0%
6 | CCCCCCCCCC(=O)CC(=O)Nc1ccccc1 | 54% | 3% | 2% | 1% | 29% | 12% | – | 1%
7 | CCCCCCCCCC(=O)CC(=O)NCC(=O)OCC | – | 51% | 8% | 12% | 11% | – | -3% | 2%
8 | CCOC(=O)CNC(=O)CCc1cccc(I)c1 | 38% | 0% | 0% | 0% | – | 89% | – | –
9 | CCOC(=O)CNC(=O)Cc1ccc(SC(F)(F)F)cc1 | 33% | 0% | 0% | 0% | – | 43% | – | –
10 | CCOC(=O)CNC(=O)CCc1ccc(OC)cc1 | 36% | 0% | 0% | 0% | -6% | 40% | – | –
11 | CCCCCCCCCC(=O)CC(=O)NCCC(c1ccccc1)c1ccccc1 | 17% | 0% | 6% | 0% | 8% | – | -6% | -1%
12 | O=C(Cc1ccc(-c2ccccc2)cc1)NC1CCCC1 | 4% | 0% | 5% | 1% | – | 17% | – | –
13 | O=C(Cc1cccc([N+](=O)[O-])c1)NC1CCCC1 | 29% | 0% | 33% | 0% | -5% | 62% | – | –
14 | CCOC(=O)CNC(=O)Cc1ccc(Br)cc1 | 33% | 0% | 0% | 0% | – | 14% | – | –
15 | CCOC(=O)CNC(=O)CCc1ccc(Cl)cc1 | 38% | 0% | 0% | 0% | -5% | 14% | – | –
16 | O=C(CCCc1c[nH]c2ccccc12)NC1CCCC1 | 20% | 0% | 4% | 2% | -10% | 25% | – | –

Row | SMILES | inhibition [1] | Activity [2] | Activity [3] | Activity [4] | inhibition [5] | inhibition [6] | inhibition [7] | Activity [8]
17 | CCOC(=O)CNC(=O)Cc1cccc([N+](=O)[O-])c1 | 41% | 93% | 0% | 0% | – | 19% | – | –
18 | O=C(Cc1ccc(Br)cc1)NC1CCCC1 | 11% | 0% | 0% | 0% | – | 35% | – | –
19 | CCCCCCCCCC(=O)CC(=O)NCc1ccco1 | 0% | 0% | 4% | 0% | 26% | -4% | 1% | -1%
20 | CCCCCCCCCC(=O)CC(=O)NCc1cccc([N+](=O)[O-])c1 | 41% | 0% | 2% | 0% | 17% | 44% | -6% | 0%
21 | CCCCCCCCCC(=O)Nc1ccccc1 | 20% | 3% | 7% | 0% | 5% | 2% | – | –
22 | CCCCCCCCCC(=O)CC(=O)NCc1c(F)cccc1F | 13% | 1% | 5% | 0% | 5% | – | – | -1%
23 | O=C(Cc1cccc([N+](=O)[O-])c1)Nc1ccccc1 | 12% | 0% | 0% | 1% | 0% | 0% | – | –
24 | CCCCCCCCCC(=O)CC(=O)NCCc1ccccc1 | -4% | 0% | 1% | 0% | 5% | 7% | -4% | 0%
25 | CCCCCCCCCC(=O)CC(=O)NC1CCCC1 | – | 84% | 4% | 54% | -1% | 89% | -3% | -1%
26 | CCOC(=O)CNC(=O)Cc1ccccc1 | 38% | 0% | 0% | 0% | -10% | 15% | – | –
27 | CCCCCCCCCC(=O)CC(=O)Nc1cc(-c2ccc(Cl)cc2)nn1C | 0% | 0% | 3% | 0% | 0% | 2% | – | -2%
28 | CCCCCCCCCC(=O)CC(=O)NCc1ccccc1F | 38% | 0% | 2% | 0% | 13% | – | – | -1%
29 | CCCCCCCCCC(=O)CC(=O)NCCC1=CCCCC1 | 10% | 0% | 3% | 4% | -7% | 35% | – | -1%
30 | O=C(Cc1ccc(Br)cc1)Nc1ccccc1 | 20% | 3% | 0% | 0% | 12% | 1% | – | –
31 | CCCCCCCCCC(=O)CC(=O)NCc1cc(F)cc(F)c1 | 22% | 0% | 3% | 0% | 16% | – | -10% | -1%
32 | O=C(Cc1ccccc1)NC1CCCC1 | 11% | 0% | 0% | 0% | 1% | 19% | – | –
